Screening results (PubChem)
Shown are actives, neighbours in structure and some others; about 5% of the full set was active somewhere.
UPR XBP1 act = activators of adaptive arm of unfolded protein response (XBP1); CHO-XBP1 luciferase reporter, IRE1-XBP1 UPR activation, luminescence; percent of tunicamycin response, DMSO as zero; activation, % at 20 µM; hit rate 0.33% among 330,000;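 active = versus positive control, 20 µM dose yields 30% or more activation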;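 also: 100% = tunicamycin at 10 µg/mL and 0% = DMSO only wells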
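Material: CHO-XBP1 cells stably carrying IRE1-XBP1-driven luciferase reporter | Medium: F12 with 10% serum | Compound dosing: 20 µM single concentration, DMSO 1% | Incubation: Overnight seeding at 37 °C, 6 h compound treatment at 37 °C | Detection: Steady-Glo luminescence read | Read-out basis: % activation of reporter signal versus tunicamycin and DMSO controls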
T cruzi inh = blocks replication of Trypanosoma cruzi | AID 1885 | inhibition, % (test concentration not listed) | T. cruzi beta-gal in NIH3T3, luminescence, 90 h | hit rate 1.4% among 300,000;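 active = mean inhibition across valid replicates above about 55%, limit read from the data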;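 also: signal also drops with host cell toxicity which is not excluded here; 0% = plate median of DMSO wells and 100% = zero luminescence signal; higher percent means less beta-gal luminescence so fewer parasites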
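System – NIH/3T3 host cells with β-galactosidase reporter T. cruzi · Doses – single 50 nL compound addition per well in DMSO · Reagent – 5000 T. cruzi trypomastigotes/well · Medium – Low-serum DMEM with 2% FBS · Timing – ≥90 h infection period, 3 h prior cell attachment · Evaluation – parasite load inhibition, % · Technique – GalScreen luminescence, 60 min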
CSC inhib = blocks cancer stem cells | hit rate 1.1% among 300,000 | inhibition, % at 7.5 µM | cancer stem cell-like cells viability, luminescence; in the data active = inhibition above about 75%; tested in HMLE shEcad cells
Beta apoptosis = blocks beta cell apoptosis | INS-1E cytokine-induced death, ATP luminescence, 48 h; percent of positive-control rescue, neutral wells zero | protection from apoptosis, % (no concentration beside the values) | hit rate 0.8% among 300,000;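 active = Every replicate reaches about 75%, or at least half do and their mean reaches it too, limit read from the data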;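 also: 0% = cytokine-treated negative control wells and 100% = positive control rescue; higher means more ATP so stronger rescue from cytokine killing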
Mdm2-MdmX inh = disrupts the human Mdm2-MdmX interaction. O15151+Q00987. SaOS-2 split-luciferase Mdm2/MdmX complementation, luminescence. inhibition, % at 8 µM. hit rate 3% among 330,000. AID 485346;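 active = inhibition of at least 50% at 8 µM in the primary screen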
Target sequence (O15151 whole entry, looked up): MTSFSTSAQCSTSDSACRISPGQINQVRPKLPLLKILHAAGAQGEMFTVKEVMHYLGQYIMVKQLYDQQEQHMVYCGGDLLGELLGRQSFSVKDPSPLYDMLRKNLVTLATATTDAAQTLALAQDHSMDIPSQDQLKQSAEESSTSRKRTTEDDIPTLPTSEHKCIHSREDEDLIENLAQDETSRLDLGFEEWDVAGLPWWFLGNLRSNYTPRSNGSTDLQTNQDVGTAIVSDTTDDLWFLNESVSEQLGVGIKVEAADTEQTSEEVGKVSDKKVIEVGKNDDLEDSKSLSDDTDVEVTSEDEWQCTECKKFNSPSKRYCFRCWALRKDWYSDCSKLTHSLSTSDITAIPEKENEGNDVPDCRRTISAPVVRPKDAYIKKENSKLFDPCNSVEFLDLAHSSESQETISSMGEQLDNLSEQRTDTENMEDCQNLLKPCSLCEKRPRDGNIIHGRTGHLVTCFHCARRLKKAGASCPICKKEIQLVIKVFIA
Target sequence (Q00987 whole entry, looked up): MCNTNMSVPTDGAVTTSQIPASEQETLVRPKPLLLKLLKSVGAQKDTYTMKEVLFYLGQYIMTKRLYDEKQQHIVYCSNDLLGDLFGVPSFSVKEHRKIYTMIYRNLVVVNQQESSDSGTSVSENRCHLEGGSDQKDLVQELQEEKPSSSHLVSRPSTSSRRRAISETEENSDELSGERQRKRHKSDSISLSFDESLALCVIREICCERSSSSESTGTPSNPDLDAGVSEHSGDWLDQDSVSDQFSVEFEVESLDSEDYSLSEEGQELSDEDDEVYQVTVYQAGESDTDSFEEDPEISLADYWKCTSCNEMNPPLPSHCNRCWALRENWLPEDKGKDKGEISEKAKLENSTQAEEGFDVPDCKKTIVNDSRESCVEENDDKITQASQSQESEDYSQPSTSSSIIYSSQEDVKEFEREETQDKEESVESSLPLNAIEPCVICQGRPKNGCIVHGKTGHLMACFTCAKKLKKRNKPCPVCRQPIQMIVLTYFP
CHOP UPR activ = apoptotic UPR (CHOP) activation; activation, % at 10 µM; CHO-CHOP luciferase reporter, luminescence; percent of tunicamycin response over DMSO baseline; hit rate 0.34% among 330,000;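 active = at 10 µM dose, activation of 40% or more, normalized to positive control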;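 also: 100% = tunicamycin at 10 µg/mL and 0% = DMSO alone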
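Assay system: CHO cells with stable CHOP pathway luciferase reporter; Buffer or medium: F12 plus 10% serum; Times: 16-18 h cell attachment, then 6 h compound exposure, 37 °C; Signal: luciferase luminescence; Read-out basis: percent activation relative to tunicamycin control; Control set: tunicamycin high control, DMSO low control.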
Mdm2-MdmX conf = confirmation of human Mdm2/MdmX interaction inhibitors. inhibition, % at 8 µM. hit rate 55% among 10,000. shares compounds with Mdm2-MdmX inh. AID 489028. Mdm2-MdmX binding, luminescent assay; in the data active = inhibition above about 40%
FLuc counter = full-length luciferase inhibition in Mdm2/MdmX counter-screen. SaOS-2 full-length luciferase counterscreen, luminescence. inhibition, % at 8 µM. shares compounds with Mdm2-MdmX inh. hit rate 77% among 6,200;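 active = mean inhibition at 8 µM reaching about 37%, which flags the compound as non-specific, limit read from the data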;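 also: p53-null SaOS-2 cells with luciferase driven by a doxycycline-inducible promoter; compound on cells about two nights before reading with doxycycline added after day one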
An asterisk follows results filed as active; / = no result given; ! = not confirmed by another sample.

SMILES	UPR XBP1 act	T cruzi inh	CSC inhib	Beta apoptosis	Mdm2-MdmX inh	CHOP UPR activ	Mdm2-MdmX conf	FLuc counter
Cc1cc(-n2c(SCC(=O)NCc3cccs3)nc3n[nH]c(C)c3c2=N)ccc1Cl	8.9	31.8	-6.2	30.9	65.6*	6.9	12.3	/
COc1ccc(C(CCN(Cc2ccc(OC)c(OC)c2)C(C)=O)c2ccccc2)cc1 (stereo not drawn)	-3.1	20.6	/	2.8	18.1	-3.5	/	/
O=C(NCCNC(=O)c1cccnc1)c1ccc(Br)cc1	-1.2	-10.2	-4.0	/	1.4	0.1	/	/
CCn1c(C)nc2cc(-c3nc4n(n3)Cc3ccccc3-4)ccc21	-14.8	11.3	92.2*	71.4	92.3*	-12.4	99.3*	51.4*
Cc1noc(C)c1S(=O)(=O)N1CCN(S(=O)(=O)c2ccccc2C#N)CC1	-0.2	2.3	-3.6	-5.9	27.9	-1.3	/	/
Cc1ccc(N2CC(C(=O)N(C)CC(=O)Nc3ccc(Cl)c(C(F)(F)F)c3)CC2=O)cc1 (stereo not drawn)	-2.0	-16.1	15.8	-4.4	59.0*	1.1	43.6*	65.7*
CCOC(=O)C1CCN(c2ccccc2CN2CCN(c3ccccc3OCC)CC2)CC1	-6.9	0.7	13.4	-2.7	63.3*	1.5	37.8	71.4*
O=C1NC[C@H](Cc2ccc(O)cc2)N(CC2CCCCC2)C1=O	3.1	-1.6	-10.7	5.9	19.7	1.7	/	/
COCCCNC(=O)C[C@H]1C[C@H](C(=O)N2CCOCC2)[C@@]2(C)c3[nH]c4cc(CCC(=O)N(C)C)ccc4c3CCN2C1=O	2.6	/	/	/	63.5*	2.3	-23.6	/
CC(=O)/C(C#N)=C1\NC(=O)C(Cc2ccc(F)cc2)S1 (stereo not drawn)	-0.9	-40.1	4.1	1.1	2.7	0.2	/	/
CCN1C(=O)c2cccc3c(S(=O)(=O)Nc4ccncc4)ccc1c23	0.2	-6.1	-2.0	/	19.3	-0.3	/	/
Cc1cc(-c2ccccc2)nc(N/N=C/c2ccc(O)cc2)n1	11.9	/	/	/	14.5	9.4	/	/
COc1ccc2c(c1)C(=O)N1[C@H]3c4cc(Br)ccc4OC[C@@H]3[C@H](c3ccccc3)[C@]1(C)C(=O)N2	-2.3	/	-13.0	8.6	64.5*	-0.4	62.9*	37.4*
S=C(Nc1ccc(Cl)c(Cl)c1)NN1CCOCC1	0.2	-6.2	-8.7	-5.3	-0.9	0.7	/	/
COc1ccc2nc(S(=O)Cc3ncc(C)c(OC)c3C)[nH]c2c1 (stereo not drawn)	-6.2	4.9	-13.8	-0.9	11.1	1.6	/	/
CC(C)c1ccccc1NC(=O)COC(=O)c1c2c(nc3ccccc13)CCN(Cc1ccccc1)C2	1.8	39.6	10.5	0.4	53.0*	4.6	33.2	/
Cn1c(CCN2CCCC2)nc2cc(NS(=O)(=O)c3ccc(Cl)cc3)ccc21	-4.3	29.9	36.5	31.7	68.8*	-1.1	32.0	/
COc1ccc(-c2nc(NC(=O)c3n[nH]c(=O)c4ccccc34)sc2C)cc1	-0.6	6.9	22.9	19.9	68.9*	3.1	35.6	/
COc1ccc(-n2c(=O)c3ccccc3n(CC(=O)NC3CCCC3)c2=O)cc1	-2.4	-22.1	/	0.2	16.9	0.2	/	/
CCOc1cc(CNCCCN2CCOCC2)ccc1OCC(=O)Nc1cccc2ccccc12	1.3	45.3	10.8	16.6	77.9*	-0.1	54.4*	54.0*
O=C(Cc1nc2ccccc2[nH]1)c1cccc([N+](=O)[O-])c1	-2.7	23.2	90.8*	58.7	87.3*	-3.7	77.0*	38.6*
Cc1cn([C@@H](CCCCNC(=O)OC(C)(C)C)C(=O)NCCCCCCCCCCC(=O)N2CCN(C(=O)OC(C)(C)C)CC2)nn1	-3.0	/	12.1	72.0	32.9	4.9	/	/
O=C(NC1CCCCC1)c1n[nH]c2c1CCCCC2	-9.5	/	/	4.9	71.3*	-7.9	68.8*	65.1*
Cc1cccc(NC(=O)CN2CCN(C(=O)c3c(C)nn(Cc4ccccc4)c3C)CC2)c1C	-3.6	/	/	-4.3	6.5	1.9	/	/
COCCNC(=O)c1cccc(OC2CCN(Cc3ccc(F)cc3OC)CC2)c1	-3.7	14.8	-13.6	-3.5	2.8	0.6	/	/
SMILES	UPR XBP1 act	T cruzi inh	CSC inhib	Beta apoptosis	Mdm2-MdmX inh	CHOP UPR activ	Mdm2-MdmX conf	FLuc counter
COc1ccc(C[C@H]2CN3C(=NC[C@@H]3Cc3ccccc3)N2CCNC(=O)CCC2CCCCC2)cc1	2.0	24.3	127.7*	100.8*	88.3*	2.4	28.0	53.7*
COC(=O)c1ccc(NC(=O)COc2coc(CN3CCc4ccccc43)cc2=O)cc1	-2.5	-6.3	-4.0	-1.2	32.1	1.8	/	/
Cc1ccccc1-c1noc(-c2ccccc2C(=O)NCC2CCCO2)n1 (stereo not drawn)	-0.8	/	-1.8	2.1	5.4	-0.7	/	/
CN(C)C(=O)c1cnc(-c2ccccc2)nc1-c1ccccc1	2.6	-9.7	-10.2	-2.3	14.8	1.7	/	/
CCN(CC)CCNC(=O)c1ccc(NC(=O)c2ccc(COc3ccccc3)cc2)cc1	-1.9	13.9	-6.2	0.7	82.7*	3.8	33.7	/
CCOC(=O)c1sc2nc(SC)nc(-c3ccc(Cl)cc3)c2c1N	10.2	3.1	-8.7	16.3	59.6*	4.4	13.1	/
CC(C)c1ccc(C2C3=C(CC(C)(C)CC3=O)NC3=C2C(=O)c2ccccc23)cc1 (stereo not drawn)	5.5	57.8*	36.4	13.2	73.4*	14.1	25.7	/
CNc1cc(C)c(C#N)c2nc3ccccc3n12	4.6	-2.2	-1.5	9.8	-10.1	-1.3	/	/
CC1=C(C)/C(=N\OS(=O)(=O)c2ccccc2)C=CC1=O	-5.9	54.8*	3.6	113.2*	94.8*	-10.6	83.6*	52.5*
O=c1cc(N2CCN(c3ccccc3)CC2)[nH]c(=O)n1C1CCCCC1	4.9	-15.6	49.0	-27.9	67.0*	-1.2	66.4*	55.9*
COc1ccc(-n2c(C)cc(=O)[nH]c2=O)cc1	-3.7	-9.4	-13.7	-6.6	6.4	-0.4	/	/
O=C(c1cccc(N2C(=O)C3CC=CCC3C2=O)c1)N1CCN(c2ccccc2)CC1 (stereo not drawn)	-2.0	/	-0.5	/	17.0	0.1	/	/
COC(=O)CC1COc2ccccc2N1S(=O)(=O)c1ccc(Br)cc1 (stereo not drawn)	-4.3	12.3	2.0	-3.6	-10.8	-0.4	/	/
COCCC(=O)N1CCC(n2nccc2NC(=O)CCc2ccccc2)CC1	-0.1	-7.9	-20.1	-4.9	0.6	1.9	/	/
Cc1ccc2nc(-c3ccccc3)nc(SC(C)C(=O)NCc3cccs3)c2c1 (stereo not drawn)	3.1	-6.4	3.6	15.4	62.9*	-1.3	-10.1	/
